≈ marks a conversion by molar mass, not a printed value.
Experiments:
[1] = AUC (0 to infinity) in Wistar Han rat lung at 0.1 umol/kg, administered via intratracheal instillation by LC-MS/MS analysis; type: ADME, tissue-based; parameters: dose 0.1 umol/kg, time infinity; settings: inhaled or intranasal
Lung [2] = experiment: Drug uptake in Wistar Han rat lung at 0.1 umol/kg, administered via intratracheal instillation after 4 hrs by LC-MS/MS analysis; type: ADME, tissue-based; settings: in vivo, inhaled_or_intranasal
Lung [3] = experiment: Drug uptake in Wistar Han rat lung at 0.1 umol/kg, administered via intratracheal instillation after 24 hrs by LC-MS/MS analysis; type: ADME, tissue-based; settings: in vivo, inhaled_or_intranasal
[4] = Volume of distribution at steady state in Wistar Han rat at 1 umol/kg, iv administered as bolus dose by LC-MS/MS analysis; type: ADME, organism-based; settings: in vivo, read-out: Vdss
[5] = Intrinsic clearance in human hepatocytes assessed per million cells; type: ADME, cell-based, Hepatocyte; settings: read-out: CLH
[6] = Mean residence time in Wistar Han rat lung at 0.1 umol/kg, administered via intratracheal instillation by LC-MS/MS analysis; type: ADME, tissue-based; settings: inhaled or intranasal
[7] = Cmax in Wistar Han rat plasma at 0.1 umol/kg, administered via intratracheal instillation by LC-MS/MS analysis; type: ADME; parameters: dose 0.1 umol/kg; settings: inhaled or intranasal
[8] = Clearance in Wistar Han rat at 1 umol/kg, iv administered as bolus dose by LC-MS/MS analysis; type: ADME, organism-based; settings: in vivo
[9] = Oral bioavailability in Wistar Han rat administered via gavage by LC-MS/MS analysis; type: ADME, organism-based; settings: in vivo
[10] = Lipophilicity, log D of the compound by chromatography; type: physicochemical
[11] = Intrinsic clearance in Wistar Han rat hepatocytes assessed per 10^6 cells; type: ADME, cell-based, Hepatocyte; settings: read-out: CLH
[12] = Terminal half life in Wistar Han rat 1 umol/kg, iv administered as bolus dose by LC-MS/MS analysis; type: ADME, organism-based; settings: in vivo, read-out: beta t1/2 (converted)
[13] = Apparent terminal half life in Wistar Han rat lung at 0.1 umol/kg, administered via intratracheal instillation by LC-MS/MS analysis; type: ADME, tissue-based; settings: inhaled or intranasal, read-out: betat1/2(app) (converted)
Rattus norvegicus [14] = experiment: Toxicity in inhaled CRL:CD Sprague Dawley rat model of sephadex induced lung edema assessed as induction of thymic involution administered once per day for 3 days; settings: in vivo, inhaled_or_intranasal, 72 h
Procedure, shortened: (§1)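 Thymic involution scored in the same Sephadex-challenged rats dosed by inhalation, as a sensitive marker of systemic GR agonism.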

[15] = Cmax in Wistar Han rat plasma at 0.1 umol/kg, administered as dry powder inhalation by LC-MS/MS analysis; type: ADME; parameters: dose 0.1 umol/kg, route respiratory (INHALATION); settings: inhaled or intranasal
[16] = AUC (0 to infinity) in Wistar Han rat lung at 0.1 umol/kg, administered as dry powder inhalation by LC-MS/MS analysis; type: ADME; parameters: dose 0.1 umol/kg, route respiratory (INHALATION), time infinity; settings: inhaled or intranasal
[17] = Apparent terminal half life in Wistar Han rat lung at 0.1 umol/kg, administered as dry powder inhalation by LC-MS/MS analysis; type: ADME; settings: inhaled or intranasal, read-out: betat1/2(app) (converted)
Lung [18] = experiment: Drug uptake in Wistar Han rat lung at 0.1 umol/kg, administered as dry powder inhalation after 4 hrs by LC-MS/MS analysis; type: ADME; settings: in vivo, inhaled_or_intranasal
[19] = Solubility of the compound in phosphate buffer at pH 7.4 using liquid sample at 20 degreeC; type: physicochemical
Procedure, shortened: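 Solubility measured in 0.1 M phosphate buffer at pH 7.4 and 20 °C, starting from a 10 mM DMSO stock solution.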

[20] = Solubility of the compound in phosphate buffer at pH 7.4 using solid sample at 23 degreeC; type: physicochemical
Procedure, shortened: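 Solubility measured in 0.1 M phosphate buffer at pH 7.4 and 23 °C, starting from crystalline solid.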

Lung [21] = experiment: Drug uptake in Wistar Han rat lung at 0.1 umol/kg, administered as dry powder inhalation after 24 hrs by LC-MS/MS analysis; type: ADME, tissue-based; settings: in vivo, inhaled_or_intranasal
[22] = Mean residence time in Wistar Han rat lung at 0.1 umol/kg, administered as dry powder inhalation by LC-MS/MS analysis; type: ADME, tissue-based; settings: inhaled or intranasal
[23] = Thermodynamic solubility of the compound in human intestinal fluid; type: physicochemical; settings: read-out: Therm_solubility
Rattus norvegicus [24] = experiment: Toxicity in inhaled CRL:CD Sprague Dawley rat model of sephadex induced lung edema assessed as induction of thymic involution administered once per day for 4 days; settings: in vivo, inhaled_or_intranasal, 96 h; procedure, shortened: as §1
[25] = Drug degradation in dog hepatocytes assessed as 5-hydroxy-indazole formation at 10 uM up to 120 mins by LC-MS/MS analysis; type: ADME, cell-based, Canis lupus familiaris, Hepatocyte; settings: 2 h
[26] = Drug degradation in human hepatocytes assessed as 5-hydroxy-indazole formation at 10 uM up to 120 mins by LC-MS/MS analysis; type: ADME, cell-based, Hepatocyte; settings: 2 h
[27] = Drug degradation in rat hepatocytes assessed as 5-hydroxy-indazole formation at 10 uM up to 120 mins by LC-MS/MS analysis; type: ADME, cell-based, Hepatocyte; settings: 2 h
[28] = Drug degradation in dog hepatocytes at 10 uM up to 120 mins by LC-MS/MS analysis; type: ADME, cell-based, Canis lupus familiaris, Hepatocyte; settings: 2 h
[29] = Drug degradation in rat hepatocytes at 10 uM up to 120 mins by LC-MS/MS analysis; type: ADME, cell-based, Hepatocyte; settings: 2 h
[30] = Drug degradation in human hepatocytes at 10 uM up to 120 mins by LC-MS/MS analysis; type: ADME, cell-based, Hepatocyte; settings: 2 h

SMILES | Vd [4] [L/kg] | hepatocyte CLint [5] [µL/min/1e6 cells] | clearance [8] [L/h/kg] | bioavailability [9] [%] | chromatographic logD [10] | hepatocyte CLint [11] [µL/min/1e6 cells] | half-life [12] [h] | Cmax [15] [µM] | AUC(0-inf) [16] [µM·h] | half-life [17] [h] | Drug uptake (Lung [18]) [%ID] | solubility [19] [µM] | solubility thermodynamic [20] [µM] | Drug uptake (Lung [21]) [%ID] | MRT [22] [h] | solubility thermodynamic [23] [µM] | ED25 (Rattus norvegicus [14]) [mg/kg] | also measured
C[C@H](NC(=O)C(C)(F)F)[C@H](Oc1ccc2c(cnn2-c2ccc(F)cc2)c1)c1ccc2c(c1)OCCO2 | 10 | 28 | 2.52 | 11 | 5.5 | 22 | 7.4 | – | – | – | – | – | – | – | – | – | – | AUC(0-inf) [1]: 12 µM·h; Drug uptake (Lung [2]): 4.5 %ID; Drug uptake (Lung [3]): 0.8 %ID; MRT [6]: 8.8 h; Cmax [7]: 0.03 µM; half-life [13]: 8.9 h
COc1cccc([C@@H](Oc2ccc3c(cnn3-c3ccc(F)cc3)c2)[C@H](C)NC(=O)C(F)(F)F)c1 [AZD-5423] | 23 | 16 | 2.28 | 37 | 6 | 13 | 4.7 | 0.122 | 18 | 7.5 | 0.7 | – | – | 0 to 0.4 | 1.5 | 12 (≈ 5.85 µg/mL) | – | Drug uptake (Lung [2]): 1 %ID; ED25 (Rattus norvegicus [24]): 0.0046 mg/kg
C[C@H](NC(=O)C(C)(F)F)[C@H](Oc1ccc2c(cnn2-c2cccc(C(=O)NCc3cccnc3)c2)c1)c1ccc2c(c1)OCOC2 | 0.81 | 21 | 4.38 | 0.3 | 3.6 | 25 | 0.1 | 0.012 | 190 | 9 | 41 | < 0.1 | 0.02 (≈ 0.0126 µg/mL) | 8.6 | 10 | 1.3 (≈ 0.816 µg/mL) | 0.027 | –
O=[14C](N[C@@H]1CCOC1)c1cccc(-n2ncc3cc(OS(=O)(=O)O)ccc32)c1 | – | – | – | – | – | – | – | – | – | – | – | – | – | – | – | – | – | Drug metabolism [25]: Metabolite_Detected; Drug metabolism [26]: Metabolite_Detected; Drug metabolism [27]: Metabolite_Detected
CCC(=O)O[C@]1(C(=O)SCF)[C@H](C)C[C@H]2[C@@H]3C[C@H](F)C4=CC(=O)C=C[C@]4(C)[C@@]3(F)[C@@H](O)C[C@@]21C [FLUTICASONE PROPIONATE] | 31 | 33 | 6.18 | < 0.1 | 4.9 | 28 | 3.3 | 0.024 | 200 | 4.5 | 43 | – | – | 1.9 | 6.5 | 0.62 (≈ 0.31 µg/mL) | 0.0039 | –
C[C@H](NC(=O)C(C)(F)F)[C@H](Oc1ccc2c(cnn2-c2cccc([14C](=O)N[C@@H]3CCOC3)c2)c1)c1ccc2c(c1)OCCO2 | – | – | – | – | – | – | – | – | – | – | – | – | – | – | – | – | – | Drug metabolism [25]: Metabolite_Detected; Drug degradation [28]: Metabolite_Detected; Drug degradation [29]: Metabolite_Detected; Drug metabolism [26]: Metabolite_Detected; Drug metabolism [27]: Metabolite_Detected; Drug degradation [30]: Metabolite_Detected

Continued, in another order:

Vd [4] [L/kg] | hepatocyte CLint [5] [µL/min/1e6 cells] | clearance [8] [L/h/kg] | bioavailability [9] [%] | chromatographic logD [10] | hepatocyte CLint [11] [µL/min/1e6 cells] | half-life [12] [h] | Cmax [15] [µM] | AUC(0-inf) [16] [µM·h] | half-life [17] [h] | Drug uptake (Lung [18]) [%ID] | solubility [19] [µM] | solubility thermodynamic [20] [µM] | Drug uptake (Lung [21]) [%ID] | MRT [22] [h] | solubility thermodynamic [23] [µM] | SMILES | ED25 (Rattus norvegicus [14]) [mg/kg] | also measured
0.97 | 21 | 4.08 | 0.16 | 3.7 | 25 | 0.2 | 0.021 | 26 | 4.9 | 4.1 | < 0.1 | 0.23 (≈ 0.144 µg/mL) | 0.18 | 2.6 | 2.1 (≈ 1.32 µg/mL) | C[C@H](NC(=O)C(C)(F)F)[C@H](Oc1ccc2c(cnn2-c2cccc(C(=O)NCc3cccnc3)c2)c1)c1ccc2c(c1)OCCO2 | 0.012 | –
0.16 | 29 | 1.8 | < 0.1 | 3.7 | 34 | 0.1 | 0.0074 | 740 | 17 | 73 | < 0.1 | 0.02 (≈ 0.0121 µg/mL) | 32 | 23 | 0.6 (≈ 0.364 µg/mL) | C[C@H](NC(=O)C(C)(F)F)[C@H](Oc1ccc2c(cnn2-c2cccc(C(=O)N[C@@H]3CCOC3)c2)c1)c1ccc2c(c1)OCCO2 [VELSECORAT] | 0.04 | –
2.8 | 22 | – | < 0.1 | 3.6 | 31 | 0.3 | 0.0049 | 5200 | 179 | 93 | < 0.01 | < 0.1 | 91 | 210 | 0.3 (≈ 0.196 µg/mL) | C[C@H](NC(=O)C(C)(F)F)[C@H](Oc1ccc2c(cnn2-c2cccc(C(=O)N[C@@H]3CCS(=O)(=O)C3)c2)c1)c1ccc2c(c1)OCCO2 | > 0.13 | –

From ChEMBL document CHEMBL4028861, “Selective Nonsteroidal Glucocorticoid Receptor Modulators for the Inhaled Treatment of Pulmonary Diseases” (J Med Chem, 2017)
